From PubChem
The list is not random: actives were taken first. Their share in the collection is about 3.8%.
CSC inhib: blocks cancer stem cells. cancer stem cell-like cells viability, luminescence. inhibition, % at 7.5 µM. 1.1% of 300,000 active. AID 2717; in the data active means inhibition above about 75%; tested in HMLE shEcad cells
MC4R ag barr: human MC4R agonism via beta-arrestin; P32245; U2OS MC4R beta-arrestin complementation, luminescence; percent of melanotan II response, DMSO zero; activation, % at 8.9 µM; 0.98% of 360,000 active; AID 540308;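 active means activation above a per-plate cutoff, the mean activation of sample wells on that plate plus 3 SD, cut at about 8% in these data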
ANO1 activ: mouse TMEM16A channel activation, primary screen. 0.3% of 340,000 active. B-score at 10 µM. Q8BHY3. HEK293 TMEM16A/YFP-H148Q/I152L, iodide quench fluorescence; stronger effect = lower value. AID 623877;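 active means fluorescence-ratio B-score plate-corrected deviation score at least 3 library SD below zero, with starting fluorescence score within 5 deviations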;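 further: channel opened by trigger with iodide after compound preincubation; score built on the fluorescence ratio of max minus min over baseline; more negative score means more quench and so TMEM16A activation or potentiation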
Beta apoptosis: beta cell apoptosis inhibition; INS-1E cytokine-induced death, ATP luminescence, 48 h; percent of positive-control rescue, neutral wells zero; 0.8% of 300,000 active; AID 435005; protection from apoptosis, % (concentration not given with the values);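 active means Every replicate reaches about 75%, or at least half do and their mean reaches it too, limit read from the data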;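 further: 0% = cytokine-treated negative control wells and 100% = positive control rescue; higher means more ATP so stronger rescue from cytokine killing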
MC4R antag cAMP: blocks human MC4R cAMP signaling. MC4R-expressing cells, MTII-stimulated cAMP, LANCE TR-FRET. inhibition, % at 6.5 µM. 0.48% of 360,000 active. P32245. AID 540295;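 active means inhibition above its plate's cutoff, the mean of tested wells on that plate plus 3 SD, cut at about 29% in these data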;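 further: 0% = Melanotan II alone and 100% = Melanotan II plus saturating MCL0020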
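material = U2OS cells stably expressing human melanocortin 4 receptor (MC4R) | also added = Melanotan II challenge | dosing = single nominal compound dose of 6.5 µM | detection = TR-FRET with Eu-cAMP and labeled anti-cAMP, 671 nm | replication = singlicate | timing = compound 30 min, challenge 1 h, detection 1 h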
TMEM16A inh: blocks the mouse calcium-activated chloride channel TMEM16A | HEK293 TMEM16A/YFP iodide influx fluorescence, ionomycin | 1.2% of 310,000 active | Q8BHY3 | normalized B-score (activity score, 25-100; higher = stronger inhibition) at 10 µM | AID 588511;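 active means ratio plate-corrected score three or more library SD toward inhibition, starting fluorescence score within five deviations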;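 further: score derived from kinetic fluorescence span divided by baseline fluorescence per well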
TMEM16A reconf: TMEM16A (mouse) chloride channel inhibition, re-confirmation. 39% of 2,300 active. AID 652189. HEK293 TMEM16A/YFP-H148Q, iodide quench fluorescence; ionomycin added to raise cell calcium. shares compounds with TMEM16A inh. inhibition, % at 10 µM;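 active means mean duplicate percent inhibition, scaled so buffer wells are 0 and the reference blocker 100, over three buffer SD above buffer mean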
HEK293 Ca mobil: calcium mobilization counter-screen hit for TMEM16A inhibitor series | calcium response (% of ionomycin), % at 10 µM | shares compounds with TMEM16A inh | 2% of 2,300 active | TMEM16A/YFP HEK293, Fluo4 calcium mobilization | AID 652231;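 active means duplicate-averaged calcium signal over 20% of the ionomycin maximum, relative to buffer baseline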;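 further: each well's signal is peak minus trough fluorescence divided by its pre-addition baseline; 0% = buffer wells and 100% = ionomycin wells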
Parental YFP cnt: acts in parental YFP-HEK293 cells lacking TMEM16A, counter-screen | shares compounds with TMEM16A inh | iodide YFP quench, ionomycin | YFP ratio F(max-min)/F0 at 10 µM | 2,300 tested, under 10 active | AID 652233;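 active means yellow fluorescent protein signal ratio exceeding the buffer control mean by over 5 SD of those controls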;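 further: ratio is mean of duplicate wells from kinetic YFP trace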
ClC-1 inh: blocks the rat ClC-1 voltage-dependent chloride channel | shares compounds with TMEM16A inh | CHO ClC-1-YFP, iodide influx fluorescence quench; iodide control reads 0, buffer control 100 | ratio percent, % at 10 µM | 2,300 tested, under 10 active | AID 652236;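 active means duplicate-mean ratio percent above the mean of iodide-only control wells, which defines zero, plus 5 of their SD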;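 further: higher percent means stronger block of ClC-1 iodide influx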
Target sequence (P35524 whole entry, looked up): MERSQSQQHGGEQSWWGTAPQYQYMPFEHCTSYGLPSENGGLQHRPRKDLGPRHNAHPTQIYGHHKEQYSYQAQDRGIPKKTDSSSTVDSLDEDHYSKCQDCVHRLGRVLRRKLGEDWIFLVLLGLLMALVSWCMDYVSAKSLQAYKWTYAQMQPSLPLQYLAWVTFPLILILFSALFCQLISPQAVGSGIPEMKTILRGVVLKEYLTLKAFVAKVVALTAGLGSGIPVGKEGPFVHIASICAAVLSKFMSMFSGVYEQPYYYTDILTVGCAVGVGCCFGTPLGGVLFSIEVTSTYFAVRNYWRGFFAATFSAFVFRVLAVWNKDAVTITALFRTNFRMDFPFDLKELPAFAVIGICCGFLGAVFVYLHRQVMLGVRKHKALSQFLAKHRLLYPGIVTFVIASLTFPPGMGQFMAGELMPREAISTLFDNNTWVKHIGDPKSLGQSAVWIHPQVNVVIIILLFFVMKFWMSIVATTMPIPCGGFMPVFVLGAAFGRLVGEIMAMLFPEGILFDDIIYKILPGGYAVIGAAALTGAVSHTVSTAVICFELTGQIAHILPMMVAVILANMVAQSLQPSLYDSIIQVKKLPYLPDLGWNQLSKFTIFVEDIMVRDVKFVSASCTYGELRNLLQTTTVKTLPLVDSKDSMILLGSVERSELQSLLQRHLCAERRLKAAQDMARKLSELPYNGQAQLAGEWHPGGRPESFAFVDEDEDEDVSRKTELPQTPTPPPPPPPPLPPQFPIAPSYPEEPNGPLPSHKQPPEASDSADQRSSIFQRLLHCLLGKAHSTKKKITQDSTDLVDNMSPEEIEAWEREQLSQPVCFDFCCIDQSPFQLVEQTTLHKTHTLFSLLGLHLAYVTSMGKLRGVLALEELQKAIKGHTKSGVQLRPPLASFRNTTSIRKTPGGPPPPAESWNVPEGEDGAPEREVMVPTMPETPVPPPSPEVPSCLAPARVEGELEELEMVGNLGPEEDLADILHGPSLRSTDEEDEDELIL
Active calls of the source: *.

`Clc1ccc2c(N/N=C/c3ccccc3Br)ccnc2c1` gave CSC inhib 50, MC4R ag barr 6, ANO1 activ inactive, Beta apoptosis 43, MC4R antag cAMP 15 and TMEM16A inh inactive.
Screening Cc1ccc(-n2c(SCC(=O)N3CCCc4ccccc43)nnc2-c2cccnc2)c(C)c1 returned CSC inhib -1, MC4R ag barr -2, ANO1 activ inactive, Beta apoptosis -1, MC4R antag cAMP -8 and TMEM16A inh inactive.
Screening O=C(COc1ccc2ccccc2c1)Nc1ccc(Br)cc1C(=O)O returned CSC inhib -4, MC4R ag barr -2, ANO1 activ inactive, Beta apoptosis -4, MC4R antag cAMP 11, TMEM16A inh 100*, TMEM16A reconf 42%*, HEK293 Ca mobil inactive, Parental YFP cnt -0.68 and ClC-1 inh 3.
For COc1cc(C2c3c(oc4ccccc4c3=O)C(=O)N2Cc2ccco2)ccc1O (centres undefined) the results were CSC inhib -16, MC4R ag barr 2, ANO1 activ inactive, Beta apoptosis 5, MC4R antag cAMP -16, TMEM16A inh 25*, TMEM16A reconf inactive, HEK293 Ca mobil inactive, Parental YFP cnt -0.9 and ClC-1 inh -4.
`COc1ccc(-c2c(-c3ccc(C#N)cc3)oc(=O)c3cc(OC)c(OC)cc23)cc1` gave MC4R ag barr -2, ANO1 activ inactive, Beta apoptosis 15 and MC4R antag cAMP 11.
COc1cccc([C@@H]2Oc3ccc(OC)cc3C(=O)[C@H]2O)c1 was read as CSC inhib 11, MC4R ag barr -1, ANO1 activ inactive, Beta apoptosis 20, MC4R antag cAMP 1 and TMEM16A inh inactive.
COc1ccc(OCCN2CCC(C(=O)NC(c3ccc(Cl)cc3)c3ncccc3C)CC2)cc1 (centres undefined) was read as MC4R ag barr 0 and MC4R antag cAMP 10.
COc1cc(C(=O)OC(C)c2ccc(F)cc2)ccc1OCC(=O)N1CCOCC1 (centres undefined) was read as CSC inhib -9, MC4R ag barr -3, ANO1 activ inactive, Beta apoptosis -8 and MC4R antag cAMP 6.
For CC(O)c1nc2ccccc2n1C/C=C/c1ccccc1 (centres undefined) the results were CSC inhib -6, MC4R ag barr -2, ANO1 activ inactive, Beta apoptosis 4, MC4R antag cAMP 2 and TMEM16A inh inactive.
Screening O=C(CSc1ncnc2ccccc12)c1ccc2c(c1)OCCO2 returned CSC inhib -22, MC4R ag barr 0, ANO1 activ inactive, Beta apoptosis -14, MC4R antag cAMP -2, TMEM16A inh 25*, TMEM16A reconf 39%*, HEK293 Ca mobil inactive, Parental YFP cnt -0.91 and ClC-1 inh -19.
Screening COC(=O)c1cc(CSc2nc3ccccc3c(=O)n2C)oc1C returned CSC inhib -10, MC4R ag barr 2, ANO1 activ inactive, Beta apoptosis 37, MC4R antag cAMP 8, TMEM16A inh 100*, TMEM16A reconf 34%*, HEK293 Ca mobil inactive, Parental YFP cnt -1.1 and ClC-1 inh -12.
Screening C1CCC(NC2=NCCC2)CC1 returned CSC inhib 2, MC4R ag barr 0, ANO1 activ inactive, Beta apoptosis -4, MC4R antag cAMP 2, TMEM16A inh 100*, TMEM16A reconf inactive, HEK293 Ca mobil inactive, Parental YFP cnt -1.1 and ClC-1 inh -4.
